≈ marks a conversion by molar mass, not a printed value. Read-outs that look alike come from different tables or passages of the source.
Legend:
Stability in microsomes [1] = type: in vitro ADME, dog (beagle); conditions: Dog; 0.5 μM
Method in brief: (§1)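 Liver microsomes of each stated species were incubated with test compound at 0.5 µM. Intrinsic clearance (Cli) is reported in mL/min/g tissue.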

[2] = Rat 7-day repeat dose oral toxicology; type: in vivo, rat (male Wistar Han); conditions: all doses tested
[3] = tested on: L. donovani axenic amastigotes; experiment: Rate-of-kill of axenic amastigotes; type: cell-based, Leishmania donovani
Stability in hepatocytes [4] = type: in vitro ADME; conditions: Human; 0.5 μM
Method in brief: (§2)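 Test compound was incubated with hepatocytes of the stated species at 0.5 µM. The read-out is intrinsic clearance (Cli), expressed as mL/min/g tissue.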

Stability in hepatocytes [5] = type: in vitro ADME, dog (beagle); conditions: Dog; 0.5 μM
Method in brief: as §2

[6] = tested on: L. donovani axenic amastigotes; experiment: Cidal axenic amastigote assay; type: cell-based; conditions: Leishmania donovani, read-out: Cidal axenic EC50
[7] = tested on: L. donovani promastigotes (LdBOB); experiment: Promastigote drug sensitivity assay; type: cell-based, Leishmania donovani; conditions: for EC50: Leishmania donovani
[8] = tested on: L. donovani intramacrophage amastigotes (INMAC); experiment: Intra macrophage drug sensitivity assay; type: cell-based, Leishmania donovani; conditions: 5 RES clone 1 vs WT intramacrophage amastigotes
Stability in microsomes [9] = type: in vitro ADME, rat (Sprague Dawley); conditions: Rat; 0.5 μM
Method in brief: as §1

Rat pharmacokinetics = type: in vivo, Rat (male, SD)
Stability in hepatocytes [10] = type: in vitro ADME, rat (Sprague Dawley); conditions: Rat; 0.5 μM
Method in brief: as §2

[11] = Solubility in simulated physiological media; type: physicochemical; conditions: fed simulated intestinal fluid (FeSSIF), pH 6.5
[12] = tested on: L. donovani clinical isolates (LV9, SUKA 001, BHU1, DD8); type: cell-based, Leishmania donovani
[13] = tested on: L. donovani amastigotes (LV9); experiment: In vivo efficacy, mouse model of VL; set-up: species or system Leishmania donovani; conditions: 25 mg/kg bid, 10 days, oral
Method in brief: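 Each treatment arm used 5 mice. Regimens were dosed once daily (uid) or twice daily (bid) for 5 or 10 days, and bid dosing for 10 days was run over a dose range. Parasite burden was scored as Leishman Donovan Units: amastigotes per 500 nucleated cells multiplied by organ weight in g. Read-out was reduction in parasite load.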

Stability in microsomes [14] = type: in vitro ADME; conditions: Human; 0.5 μM
Method in brief: as §1

[15] = Non-GLP preclinical assessment of cardiovascular effects and genotoxicity
[16] = tested on: L. donovani promastigotes (LdBOB); experiment: Cell cycle analysis; type: cell-based, Leishmania donovani; conditions: 5x EC50 for 8 h
Mouse pharmacokinetics = type: in vivo, Mouse (male, CD1); conditions: for F% based on AUC(0-inf): mouse
Stability in hepatocytes [17] = type: in vitro ADME, mouse (CD1); conditions: Mouse; 0.5 μM
Method in brief: as §2

THP-1 cells = experiment: THP-1 host cell toxicity in the intra-macrophage assay; type: cell-based; conditions: Homo sapiens, THP-1, read-out: THP-1 EC50
Stability in microsomes [18] = type: in vitro ADME, mouse (CD1); conditions: Mouse; 0.5 μM
Method in brief: as §1

[19] = tested on: L. donovani amastigotes (LV9); conditions: uid; cited from earlier work
[20] = male, Sprague Dawley, whole blood, iv, 1 mg/kg
[21] = male, Sprague Dawley, whole blood, po, 10 mg/kg
[22] = male, Sprague Dawley, whole blood, po, 100 mg/kg
[23] = male, Sprague Dawley, whole blood, po, 300 mg/kg
[24] = male, CD1, mouse, whole blood, iv, 1 mg/kg
[25] = male, CD1, mouse, whole blood, po, 10 mg/kg
[26] = male, CD1, mouse, whole blood, po, 100 mg/kg
[27] = male, CD1, mouse, whole blood, po, 300 mg/kg

C[C@H]1CN(c2n[nH]c3nc(N[C@H]4CC[C@H](NS(=O)(=O)CCC(F)(F)F)CC4)ncc23)CCO1 [Compound 7]
Microsomes Cli (Stability in microsomes [1]): <0.4 mL/min/g tissue | Adverse effects (clinical chemistry and histopathology) [2]: no significant adverse effects | Time at which compound was cytocidal ([3]; 0.2 μM): 96 h | Time at which compound was cytocidal ([3]; 1.8 μM): 48 h | Hepatocytes Cli (Stability in hepatocytes [4]): 0.5 mL/min/g tissue | Hepatocytes Cli (Stability in hepatocytes [5]): 0.31 mL/min/g tissue | EC50 [6]: 100 nM | Fold ([7]; 4-resistant clone 1, fold resistance vs wild type): 20 | Fold ([7]; 4-resistant clone 2, fold resistance vs wild type): 24 | Fold ([7]; 4-resistant clone 3, fold resistance vs wild type): 48 | Fold ([7]; 5-resistant clone 1, fold resistance vs wild type): 41 | Fold ([7]; 5-resistant clone 2, fold resistance vs wild type): 35 | Fold ([7]; 5-resistant clone 3, fold resistance vs wild type): 22 | EC50 relative to WT ([7]; CRK12MUT and CYC9 co-overexpressing): ~ 6 fold | EC50 relative to WT ([7]; CRK12MUT overexpressing): ~ 3.4 fold | EC50 relative to WT ([7]; CRK12WT and CYC9 co-overexpressing): ~ 3 fold | EC50 ([7]; read-out: pEC50 (SD), 4-resistant clone 1 promastigotes (converted)): 1580 nM | EC50 ([7]; read-out: pEC50 (SD), 4-resistant clone 2 promastigotes (converted)): 2000 nM | EC50 ([7]; read-out: pEC50 (SD), 4-resistant clone 3 promastigotes (converted)): 3980 nM | EC50 ([7]; read-out: pEC50 (SD), 5-resistant clone 1 promastigotes (converted)): 3160 nM | EC50 ([7]; read-out: pEC50 (SD), 5-resistant clone 2 promastigotes (converted)): 3160 nM | EC50 ([7]; read-out: pEC50 (SD), 5-resistant clone 3 promastigotes (converted)): 2000 nM | EC50 ([7]; read-out: pEC50 (SD), Wild type (Age-matched) promastigotes (converted)): 50.1 nM | EC50 ([7]; read-out: pEC50 (SD), Wild type (Start clone) promastigotes (converted)): 79.4 nM | Fold ([7]; Wild type (Age-matched) promastigotes, fold vs wild type): 1 | Fold ([7]; Wild type (Start clone) promastigotes, fold vs wild type): 1 | Fold difference [8]: 5 | Microsomes Cli (Stability in microsomes [9]): <0.5 mL/min/g tissue | AUC(0-inf) (Rat pharmacokinetics; [20]): 1510 ± 782 ng·h/mL | Vd (Rat pharmacokinetics; [20]): 0.4 ± 0.1 L/kg | clearance (Rat pharmacokinetics; [20]): 14 ± 9 mL/min/kg | half-life (Rat pharmacokinetics; [20]): 0.4 ± 0.2 h | AUC(0-inf) (Rat pharmacokinetics; [21]): 6480 ± 2490 ng·h/mL | Cmax (Rat pharmacokinetics; [21]): 1040 ± 261 ng/mL | Tmax (Rat pharmacokinetics; [21]): 2 h | AUC(0-inf) (Rat pharmacokinetics; [22]): 61200 ± 23600 ng·h/mL | Cmax (Rat pharmacokinetics; [22]): 8470 ± 3750 ng/mL | Tmax (Rat pharmacokinetics; [22]): 7.3 h | AUC(0-inf) (Rat pharmacokinetics; [23]): 136000 ± 24800 ng·h/mL | Cmax (Rat pharmacokinetics; [23]): 14800 ± 2680 ng/mL | Tmax (Rat pharmacokinetics; [23]): 7.3 h | F% based on AUC(0-inf) (Rat pharmacokinetics; oral 10 mg/kg): 46 ±18% | F% based on AUC(0-inf) (Rat pharmacokinetics; oral 100 mg/kg): 40 ± 15% | F% based on AUC(0-inf) (Rat pharmacokinetics; oral 300 mg/kg): 51 ± 22% | Hepatocytes Cli (Stability in hepatocytes [10]): 0.77 mL/min/g tissue | solubility at 4 h [11]: 25 µg/mL (≈ 50.9 µM) | Variation in potency against a panel of Leishmania clinical-derived lines [12]: less than 10 fold | Reduction in parasite load [13]: 99% | Microsomes Cli (Stability in microsomes [14]): 0.71 mL/min/g tissue | Cardiovascular effects and genotoxicity [15]: did not reveal any issues that would prevent further development | Effect on cell-cycle progression [16]: accumulation of cells in G1 and in G2/M and a decrease in the proportion of cells in S phase | AUC(0-inf) (Mouse pharmacokinetics; [24]): 104 ± 26 ng·h/mL | Vd (Mouse pharmacokinetics; [24]): 4 ± 0.5 L/kg | clearance (Mouse pharmacokinetics; [24]): 169 ± 50 mL/min/kg | half-life (Mouse pharmacokinetics; [24]): 0.3 ± 0.04 h | AUC(0-inf) (Mouse pharmacokinetics; [25]): 1460 ± 362 ng·h/mL | Cmax (Mouse pharmacokinetics; [25]): 561 ± 148 ng/mL | Tmax (Mouse pharmacokinetics; [25]): 2 h | AUC(0-inf) (Mouse pharmacokinetics; [26]): 39400 ± 23800 ng·h/mL | Cmax (Mouse pharmacokinetics; [26]): 8810 ± 1970 ng/mL | Tmax (Mouse pharmacokinetics; [26]): 3 h | AUC(0-inf) (Mouse pharmacokinetics; [27]): 66200 ng·h/mL | Cmax (Mouse pharmacokinetics; [27]): 11400 ± 4210 ng/mL | Tmax (Mouse pharmacokinetics; [27]): 5 h | F% based on AUC(0-inf) (Mouse pharmacokinetics; oral 10 mg/kg): >100% | F% based on AUC(0-inf) (Mouse pharmacokinetics; oral 100 mg/kg): >100% | F% based on AUC(0-inf) (Mouse pharmacokinetics; oral 300 mg/kg): >100% | Hepatocytes Cli (Stability in hepatocytes [17]): 0.84 mL/min/g tissue | EC50 (THP-1 cells): > 50000 nM | Microsomes Cli (Stability in microsomes [18]): 0.52 mL/min/g tissue

CCCCCCCCCCCCCCCCOP(=O)([O-])OCC[N+](C)(C)C [miltefosine]
ED90 in a mouse model [19]: 27 mg/kg

From paper PMC6402543 (Nature, 2018)
